High-throughput results as filed in PubChem.
CHRM5 PAM: CHRM5 positive allosteric modulation; CHO-K1 hM5, Fluo-8 calcium, ACh EC20 PAM; 0% = ACh EC20, 100% = ACh EC100; activation, % at 3 µM; 0.3% of 360,000 active; AID 624038;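 active = activation above the run cutoff, the mean activation of all test compounds plus 3 SD, cut at about 18% in these data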
Target sequence (P08912 whole entry, looked up): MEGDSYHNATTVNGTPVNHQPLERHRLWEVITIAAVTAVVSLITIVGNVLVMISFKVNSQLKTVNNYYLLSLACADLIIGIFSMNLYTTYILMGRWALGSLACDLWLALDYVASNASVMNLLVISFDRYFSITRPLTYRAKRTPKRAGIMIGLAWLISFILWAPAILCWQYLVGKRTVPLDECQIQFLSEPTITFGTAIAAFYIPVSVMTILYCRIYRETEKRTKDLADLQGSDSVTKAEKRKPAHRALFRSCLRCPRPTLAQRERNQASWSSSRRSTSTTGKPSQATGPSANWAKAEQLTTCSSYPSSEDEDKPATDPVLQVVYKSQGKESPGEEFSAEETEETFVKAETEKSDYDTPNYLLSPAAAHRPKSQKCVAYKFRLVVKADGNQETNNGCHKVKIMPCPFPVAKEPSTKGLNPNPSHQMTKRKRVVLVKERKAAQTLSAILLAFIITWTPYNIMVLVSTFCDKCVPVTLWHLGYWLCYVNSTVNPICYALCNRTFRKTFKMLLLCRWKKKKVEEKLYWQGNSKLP
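Test system: CHO-K1 hM5 cells / Doses: single-point, 3 µM nominal / Times: Post-acetylcholine fluorescence recording 140 s / Technique: Fluo-8 calcium fluorescence / Measure: Max/basal fluorescence ratio as % of EC20–EC100 ACh window / Benchmarks: low control EC20 acetylcholine (0%), high control EC100 acetylcholine (100%) / Replicates: one well per compound, no replicates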
CHRM4 antagonist: blocks acetylcholine activation of human M4 receptor | P08173 | CHO-hM4 cells, ACh EC80, Fluo-8 calcium fluorescence | inhibition, % at 3 µM | 0.73% of 360,000 active;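 active = inhibition above its plate's cutoff, the mean inhibition of sample wells plus 3 SD, cut at about 27% in these data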
M5 antag: CHRM5 antagonism in calcium assay; 0.59% of 360,000 active; P08912; inhibition, % at 3 µM; CHO-hM5 cells, Fluo-8 calcium fluorescence, ACh EC80;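 active = inhibition above a per-plate cutoff, the mean of that plate's test compounds plus 3 SD, cut at about 27% in these data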
M4 ag: agonists of human muscarinic M4 receptor (CHRM4). P08173. CHO-K1 hM4/Gqi5, Fluo-8 calcium fluorescence; vehicle 0%, full acetylcholine response 100%. activation, % at 3 µM. 0.14% of 360,000 active. AID 624127;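 active = activation above the run mean over all test wells plus 3 SD, cut at about 32% in these data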;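 note: peak over basal fluorescence ratio per well then scaled between controls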
CHRM5 agonist: agonists of human muscarinic M5 receptor (CHRM5) | P08912 | activation, % at 3 µM | CHO-K1 hM5 cells, Fluo-8 calcium fluorescence; 0% DMSO wells, 100% maximal acetylcholine response | 0.19% of 360,000 active;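 active = activation above the run's mean over test compounds plus 3 SD, cut at about 23% in these data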;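 note: signal is peak over basal fluorescence ratio across the kinetic read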
CHRM4 PAM: CHRM4 positive allosteric modulation; 0.4% of 360,000 active; activation, % at 3 µM; CHO-K1 hM4/Gqi5, Fluo-8 calcium fluorescence, ACh EC20; 0% = ACh EC20, 100% = maximal ACh;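 active = activation above its plate's cutoff, the mean activation of sample wells plus 3 SD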
Each line names hits and unclear results; the compound was inactive in the other large screens. A selection: hits, their analogues and other compounds. The true share with any hit is near 1.9%.

CCCCNC(=O)c1ccc(SCC(=O)N(CC)CC)c([N+](=O)[O-])c1	CHRM5 PAM 19
O=C(/C=C/c1ccco1)N(Cc1cccc(Cl)c1)C1CCS(=O)(=O)C1 (stereo not drawn)	M5 antag 27
CC(=O)Nc1ccc(N2C(=O)c3cccc4c(O)ccc(c34)C2=O)cc1	CHRM4 antagonist 29.4, M5 antag 27.9, M4 ag 146.7, CHRM5 agonist 63.6
Cc1ccc(/C=N/NC(=O)Cc2ccc(Cl)cc2)c(O)c1	none
CCCCCCC(=O)NNC(=O)CC(=O)Nc1ccccc1C(=O)O	CHRM4 PAM 46.3
Cc1ccnc(Nc2nc(-c3ccccc3)cs2)c1	CHRM5 PAM 22
CON(C)C(=O)CCN(Cc1ccccc1)C(=O)OC(C)(C)C	CHRM5 PAM 18.6
O=C(CSc1nnc(Cn2nnc3ccccc32)o1)N(Cc1ccc(Cl)cc1)c1ccccc1	M5 antag 29.7
CCc1ccccc1NC(=O)CN1CCN(C(=O)CN2C(=O)NC3(CCCCC3C)C2=O)CC1 (stereo not drawn)	none
CON(C)C(=O)CC(CN(Cc1ccccc1)C(=O)OC(C)(C)C)c1ccc(Cl)cc1 (stereo not drawn)	none
COc1ccc(OC)c(/C=C2/Sc3ccccc3C2=O)c1	M5 antag 42.6, CHRM5 agonist 63.0
C=CC[n+]1c(/C=C2\C=Cc3cc(C)ccc3N2CC)ccc2ccccc21	CHRM4 antagonist 33, M5 antag 37
Cc1c(C(=O)NCCCN2CCCC2=O)oc2ccc(S(=O)(=O)N3CCOCC3)cc12	none
Cc1sc2ncnc(NC3CCN(Cc4ccccc4)CC3)c2c1C	M5 antag 29
Cc1ccc(NC(=S)N2CCN(S(=O)(=O)c3ccc(C)cc3)CC2)cc1	none
CCCCn1c(N)c(N(CC)C(=O)CN2C(=O)NC(C)(c3ccccc3)C2=O)c(=O)[nH]c1=O (stereo not drawn)	none
COc1cc(NCCCC(C)N)c2ncccc2c1 (stereo not drawn)	CHRM5 PAM 22.1
CC(=O)Oc1ccc(C(=O)c2ccccc2)c(OC(C)=O)c1	none
CC(C)CNC(=O)C1(C)CCCCCN1C(=O)c1csnn1 (stereo not drawn)	CHRM4 PAM 19
Cc1ccc(O)c(NC(=O)c2cc(-c3ccccc3Cl)on2)c1	M5 antag 27.6
S=C1NCCOCCNC(=S)NCCOCCOCCN1	none
COc1ccc(C(C)(O)c2nc(-c3cccc(F)c3)cs2)cc1 (stereo not drawn)	none
O=C(Nc1ccccc1)Nc1ccc(-n2ccc(C(F)(F)F)n2)cc1	CHRM4 antagonist 45, M5 antag 51
CCOC(=O)c1c(NC(=O)COC)sc(C)c1C	none
O=C1CSC(=Nc2cccc(C(=O)O)c2)N1	CHRM4 PAM 14.7
Cc1ccc(C)c(S(=O)(=O)Nc2ccc(C(=O)N3CCCCC3)cc2)c1	none
COc1ccccc1CNC(=O)Nc1nc(C(N)C(C)C)cs1 (stereo not drawn)	none
O=C(c1ccccc1O)N1N=C(c2ccccc2)CC1(O)C(F)(F)F (stereo not drawn)	none
Cc1csc2ncnc(N3CCN(S(=O)(=O)c4cccc(C(F)(F)F)c4)CC3)c12	M5 antag 44.0
CC(C1=C(CCN(C)C)Cc2ccccc21)c1ccccn1 (stereo not drawn)	CHRM4 antagonist 64
CCCCCOc1ccc(Br)cc1CSC(=N)N	M5 antag 32
CC1(C)OC(=O)C2=C(C[C@@H](C3CCCCC3)O[C@H]2c2ccc(Cl)cc2)O1	none
CCOC(=O)c1cc(-c2ccccc2)nn1CCC#N	none
Cc1ccccc1S(=O)(=O)Cc1ccc(C(=O)N2CCN(c3cccc(C)c3C)CC2)o1	CHRM4 antagonist 34
Cc1ccc(C2=N/C(=C/N3CCOCC3)C(=O)O2)cc1	CHRM5 PAM 38.4
Cc1cccc(C)c1NC(=O)C(C1CC1)n1c(-c2ccc(=O)[nH]c2)nc2ccccc21 (stereo not drawn)	CHRM5 PAM 21.0
Cc1cc(=O)n2nc(N3CCCC(C(=O)N4CCc5ccccc54)C3)sc2n1 (stereo not drawn)	CHRM4 antagonist 32
O=S(=O)(NCc1ccccc1)c1ccc(-n2cccn2)cc1	none
COc1ccc(S(=O)(=O)N2CCCCC2)cc1NC(=O)CCC(=O)N1CCC(c2ccccc2)=N1	none
CCN(CC)c1ccc2cc(-c3nc4ccccc4n3C)c(=O)oc2c1	none
O=S1(=O)CC(N2CCN(CCO)CC2)CN1CCc1ccccc1 (stereo not drawn)	none
Cc1cc(Nc2ccccc2)nc(NCc2ccccc2)n1	M5 antag 29.7
COc1cc(/C=C2/SC(=S)N(CC3CCCO3)C2=O)ccc1O (stereo not drawn)	M4 ag 33
COc1ccc(C(=O)N/N=C2\SCC(=O)N2Cc2ccc3c(c2)OCO3)c(OC)c1	M5 antag 30.6
Cc1ccc(C)c(OCCC(=O)OCC(=O)Nc2ccc(N3CCOCC3)cc2)c1	none
CC(=O)N1CCN(S(=O)(=O)c2ccc3c(c2)CCC(=O)N3)CC1	none
Cc1ccc2c(c1)C(=O)C(=O)N2Cc1ccc(Cl)cc1	CHRM5 agonist 34
O=C(N/N=C/c1ccco1)c1cc([N+](=O)[O-])cc([N+](=O)[O-])c1	none
CC(=O)N1CCCC(C)(C(=O)Nc2cccc(OC(C)C)c2)C1 (stereo not drawn)	none
CC(NS(=O)(=O)c1ccc2c(c1)C(C)(C)C(=O)N2C)c1ccccc1 (stereo not drawn)	none
O=C(CSc1nc(=O)n(CCCN2CCOCC2)c2c1CCC2)Nc1ccc([N+](=O)[O-])cc1	none
c1ccc2c(CCNc3ncnc4nc[nH]c34)cccc2c1	CHRM4 antagonist 29, M5 antag 33
CC1=CC(C)C(/C=N/N=C(N)N)C(C)C1 (stereo not drawn)	CHRM5 PAM 20.7
COC(=O)c1ccc(OCC2c3cc(OC)c(OC)cc3CCN2C(C)=O)cc1 (stereo not drawn)	none
CCOC(=O)c1ccc(NC(=O)C2CCCN(S(=O)(=O)c3ccc(F)cc3)C2)cc1 (stereo not drawn)	CHRM4 antagonist 37, M5 antag 32
O=C1/C(=C/c2ccccn2)SC(=S)N1Nc1ncc(C(F)(F)F)cc1Cl	none
Cc1c(C=O)c2ccccn2c1C(=O)c1ccccc1Cl	CHRM4 antagonist 55.1
CCN1C(=C(C#N)C#N)C=Cc2cc(C)ccc21	none
COc1cccc(CN2CCN(Cc3cccn3-c3cccnc3)CC2CCO)c1 (stereo not drawn)	none
Cc1ccc(OCCN2CCN(c3ncnc4sc(C)c(C)c34)CC2)cc1	M5 antag 31.9
